This is an account of results in ChEMBL document CHEMBL1142655, “Cytotoxicity of cis-platinum(II) conjugate models. The effect of chelating arms and leaving groups on cytotoxicity: a quantitative structure-activity relationship approach” (J Med Chem, 2005).

One experiment concerns A2780. Briefly: Inhibitory concentration against human A2780 ovarian adenocarcinoma cell line. Format: functional, cell-based. A digest of the protocol: (§1)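 Cells kept in RPMI1640 with 10% fetal calf serum, 2 mM L-glutamine and 1% antibiotics at 37 °C, 5% CO2. Cp8 subline was derived by chronic cisplatin exposure. 1 × 10^3 cells/well grew 24 h, then were exposed to 0-500 µM final for 120 h (DMSO ≤0.1% final). MTT was read after 3 h, A570. Run three times in quadruplicate. IC50 from nonlinear regression; mean ± SE.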
Broadly, the IC50 is the point on the concentration scale where inhibition reaches its midpoint. Take CARBOPLATIN: half-maximal inhibition (IC50) required 7.66 µM.

CISPLATIN had an IC50 of 1.37 µM.

In the case of DICHLORO(ETHYLENEDIAMINE) PLATINUM (II), the IC50 was determined as 5.55 µM.

For OXALIPLATIN, half-maximal inhibition (IC50) was put at 0.48 µM.

The subject of the next experiment is A2780. Briefly: Inhibitory concentration against cisplatin-resistant A2780 human ovarian adenocarcinoma cell line. Format: functional, cell-based. A digest of the protocol:
as §1
The substance CARBOPLATIN yielded an IC50 of 123 µM.

As for CISPLATIN, the IC50 was determined as 45 µM. This IC50 is about 2.7-fold lower than that of the substance before.

Regarding DICHLORO(ETHYLENEDIAMINE) PLATINUM (II), half-maximal inhibition (IC50) was put at 118 µM. Compared with the last substance, the IC50 is about 2.6-fold higher.

As to OXALIPLATIN, the IC50 amounted to 6.62 µM.
